The results in this text go back to ChEMBL document CHEMBL1156614, “Discovery of imidazole vinyl pyrimidines as a novel class of kinase inhibitors which inhibit Tie-2 and are orally bioavailable” (Bioorg Med Chem Lett, 2008).

The target in data set [1] is T1, Angiopoietin-1 receptor (Homo sapiens, UniProt Q02763). Kind of data set: Inhibition of recombinant Tie2 expressed in baculovirus-Sf21 system. The procedure, abridged:
(§1)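 Kinase-domain fragments expressed in baculovirus/Sf21 cells. Crude lysates (ice-cold Triton lysis with protease inhibitors, cleared) were diluted 1:200 for Tie-2, 1:400 for KDR and 1:1000 for Flt-1. Reactions ran on synthetic peptide-coated plates in 100 mM Hepes pH 7.4 with 5 µM ATP, 10 mM MnCl2, 0.1 mM vanadate, 0.2 mM DTT and 2.5% final DMSO, at room temperature for 60 min (Tie-2) or 20 min (KDR, Flt-1).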

Data set [2] concerns the target Vascular endothelial growth factor receptor 1 (Homo sapiens, UniProt P17948). The data set is described as follows: Inhibition of recombinant Flt1 expressed in baculovirus-Sf21 system. The procedure, abridged: as §1
Data set [3] has as its target Vascular endothelial growth factor receptor 2 (Homo sapiens, UniProt P35968). The data set is described as follows: Inhibition of recombinant KDR expressed in baculovirus-Sf21 system. The procedure, abridged: as §1
Data set [4] concerns the target T1, Angiopoietin-1 receptor. Kind of data set: Inhibition of human Tie2 autophosphorylation expressed in CHOK1 cells by ELISA. It counts as cell-based, CHO-K1. The procedure, abridged: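 CHO-K1 cells stably expressing human Tie-2 were seeded at 6×10^4 cells/well and grown 3 days in DMEM/G418/10% FCS. Compound was added in DMEM with 1% FCS for 45 min at 37 °C. Cells were lysed on ice, and lysate was captured on a human Tie-2 ELISA plate (2 h, room temperature). Phospho-Tie-2 was detected with a rabbit antibody, then anti-rabbit HRP and colour reagent; read at OD450.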

A short description of data set [5]: Inhibition of p38.
For another data set, the system named is HUVEC. The data set is described as follows: Inhibition of growth factor-stimulated proliferation of HUVEC. It counts as functional, cell-based. The settings on record: Homo sapiens.
A short description of data set [6]: Fraction unbound ligand in mouse. It counts as ADME, organism-based. The settings on record: in vivo.
Data set [7] is described as follows: Fraction unbound ligand in rat. It counts as ADME.
The nature of data set [8]: Cmax in mouse at 2 mg/kg by cassette dosing assay. It counts as ADME, organism-based. Set-up: dose 2 mg/kg. The settings on record: in vivo.
A further data set concerns Mus musculus. The data set is described as follows: AUC in mouse at 2 mg/kg by cassette dosing assay. It counts as ADME, organism-based, Plasma. The note with it: in vivo. Also on record: dose 2 mg/kg.
Data set [9] is described as follows: Cmax in mouse at 1 mg/kg, po by cassette dosing assay. Also on record: dose 1 mg/kg, route oral. It counts as ADME, organism-based. The settings on record: in vivo.

T1 sequence (Q02763 whole entry, the tested form may be a part): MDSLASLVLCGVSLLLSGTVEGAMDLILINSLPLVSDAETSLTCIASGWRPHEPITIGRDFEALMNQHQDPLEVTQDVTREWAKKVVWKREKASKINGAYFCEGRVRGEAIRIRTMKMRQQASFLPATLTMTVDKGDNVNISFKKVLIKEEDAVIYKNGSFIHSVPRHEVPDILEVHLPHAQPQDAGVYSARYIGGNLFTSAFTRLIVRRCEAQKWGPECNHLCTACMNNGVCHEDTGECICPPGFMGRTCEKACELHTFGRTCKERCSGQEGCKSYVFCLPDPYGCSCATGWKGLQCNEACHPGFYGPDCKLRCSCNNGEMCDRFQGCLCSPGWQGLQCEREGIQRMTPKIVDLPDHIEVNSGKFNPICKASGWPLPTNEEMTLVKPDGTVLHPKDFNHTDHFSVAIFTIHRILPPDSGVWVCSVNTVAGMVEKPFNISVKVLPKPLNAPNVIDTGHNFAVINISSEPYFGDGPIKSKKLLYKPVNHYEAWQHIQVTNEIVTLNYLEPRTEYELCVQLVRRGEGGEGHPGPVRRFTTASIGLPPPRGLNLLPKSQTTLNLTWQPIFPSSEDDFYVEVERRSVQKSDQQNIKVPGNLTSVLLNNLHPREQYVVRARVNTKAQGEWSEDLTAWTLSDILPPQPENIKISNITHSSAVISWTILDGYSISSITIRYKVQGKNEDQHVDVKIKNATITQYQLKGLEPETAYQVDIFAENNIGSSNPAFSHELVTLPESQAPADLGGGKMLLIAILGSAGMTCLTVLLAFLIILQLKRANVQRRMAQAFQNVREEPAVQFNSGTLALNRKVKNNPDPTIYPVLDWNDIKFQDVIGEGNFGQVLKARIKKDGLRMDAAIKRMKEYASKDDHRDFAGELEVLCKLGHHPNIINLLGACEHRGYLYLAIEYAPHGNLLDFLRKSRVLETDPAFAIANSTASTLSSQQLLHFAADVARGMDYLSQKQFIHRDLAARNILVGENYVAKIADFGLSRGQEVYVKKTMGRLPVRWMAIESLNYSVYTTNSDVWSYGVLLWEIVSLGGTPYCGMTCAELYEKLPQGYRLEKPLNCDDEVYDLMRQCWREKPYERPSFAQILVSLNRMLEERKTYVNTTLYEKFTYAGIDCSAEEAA
Sequence of Vascular endothelial growth factor receptor 2 (P35968 whole entry): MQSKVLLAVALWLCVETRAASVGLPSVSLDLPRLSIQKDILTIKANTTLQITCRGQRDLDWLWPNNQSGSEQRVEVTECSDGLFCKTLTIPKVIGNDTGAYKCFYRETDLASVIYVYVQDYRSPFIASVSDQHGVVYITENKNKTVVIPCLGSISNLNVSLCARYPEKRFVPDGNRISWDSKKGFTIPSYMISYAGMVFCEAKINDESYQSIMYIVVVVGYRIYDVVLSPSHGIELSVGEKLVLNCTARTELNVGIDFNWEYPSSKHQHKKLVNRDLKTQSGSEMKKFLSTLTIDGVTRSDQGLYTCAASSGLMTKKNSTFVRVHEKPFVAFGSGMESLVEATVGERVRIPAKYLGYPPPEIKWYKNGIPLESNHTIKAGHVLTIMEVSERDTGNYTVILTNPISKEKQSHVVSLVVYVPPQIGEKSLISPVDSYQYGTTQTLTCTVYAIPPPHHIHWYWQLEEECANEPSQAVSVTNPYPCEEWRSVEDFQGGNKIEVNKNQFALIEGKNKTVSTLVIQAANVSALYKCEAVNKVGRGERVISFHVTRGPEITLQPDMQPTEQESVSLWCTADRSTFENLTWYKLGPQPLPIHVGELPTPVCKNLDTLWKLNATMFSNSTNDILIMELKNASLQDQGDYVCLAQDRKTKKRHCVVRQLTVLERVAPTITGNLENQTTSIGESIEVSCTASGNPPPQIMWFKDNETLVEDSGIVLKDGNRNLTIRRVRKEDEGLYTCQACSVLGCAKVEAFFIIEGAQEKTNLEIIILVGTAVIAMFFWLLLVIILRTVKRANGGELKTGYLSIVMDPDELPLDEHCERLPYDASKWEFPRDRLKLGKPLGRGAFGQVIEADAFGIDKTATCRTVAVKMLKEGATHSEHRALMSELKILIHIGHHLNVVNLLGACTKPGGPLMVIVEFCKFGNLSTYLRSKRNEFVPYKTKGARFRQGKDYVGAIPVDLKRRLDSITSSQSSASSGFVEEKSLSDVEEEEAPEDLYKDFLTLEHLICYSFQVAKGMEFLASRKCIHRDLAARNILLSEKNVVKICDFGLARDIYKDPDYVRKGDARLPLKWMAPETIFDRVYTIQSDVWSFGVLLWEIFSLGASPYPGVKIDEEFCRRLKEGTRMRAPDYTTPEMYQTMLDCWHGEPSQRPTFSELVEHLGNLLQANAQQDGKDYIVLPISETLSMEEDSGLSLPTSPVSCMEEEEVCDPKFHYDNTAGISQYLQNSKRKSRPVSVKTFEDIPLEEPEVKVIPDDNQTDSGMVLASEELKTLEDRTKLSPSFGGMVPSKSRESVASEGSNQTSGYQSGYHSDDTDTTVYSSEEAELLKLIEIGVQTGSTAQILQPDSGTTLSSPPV
Sequence of Vascular endothelial growth factor receptor 1 (P17948 whole entry): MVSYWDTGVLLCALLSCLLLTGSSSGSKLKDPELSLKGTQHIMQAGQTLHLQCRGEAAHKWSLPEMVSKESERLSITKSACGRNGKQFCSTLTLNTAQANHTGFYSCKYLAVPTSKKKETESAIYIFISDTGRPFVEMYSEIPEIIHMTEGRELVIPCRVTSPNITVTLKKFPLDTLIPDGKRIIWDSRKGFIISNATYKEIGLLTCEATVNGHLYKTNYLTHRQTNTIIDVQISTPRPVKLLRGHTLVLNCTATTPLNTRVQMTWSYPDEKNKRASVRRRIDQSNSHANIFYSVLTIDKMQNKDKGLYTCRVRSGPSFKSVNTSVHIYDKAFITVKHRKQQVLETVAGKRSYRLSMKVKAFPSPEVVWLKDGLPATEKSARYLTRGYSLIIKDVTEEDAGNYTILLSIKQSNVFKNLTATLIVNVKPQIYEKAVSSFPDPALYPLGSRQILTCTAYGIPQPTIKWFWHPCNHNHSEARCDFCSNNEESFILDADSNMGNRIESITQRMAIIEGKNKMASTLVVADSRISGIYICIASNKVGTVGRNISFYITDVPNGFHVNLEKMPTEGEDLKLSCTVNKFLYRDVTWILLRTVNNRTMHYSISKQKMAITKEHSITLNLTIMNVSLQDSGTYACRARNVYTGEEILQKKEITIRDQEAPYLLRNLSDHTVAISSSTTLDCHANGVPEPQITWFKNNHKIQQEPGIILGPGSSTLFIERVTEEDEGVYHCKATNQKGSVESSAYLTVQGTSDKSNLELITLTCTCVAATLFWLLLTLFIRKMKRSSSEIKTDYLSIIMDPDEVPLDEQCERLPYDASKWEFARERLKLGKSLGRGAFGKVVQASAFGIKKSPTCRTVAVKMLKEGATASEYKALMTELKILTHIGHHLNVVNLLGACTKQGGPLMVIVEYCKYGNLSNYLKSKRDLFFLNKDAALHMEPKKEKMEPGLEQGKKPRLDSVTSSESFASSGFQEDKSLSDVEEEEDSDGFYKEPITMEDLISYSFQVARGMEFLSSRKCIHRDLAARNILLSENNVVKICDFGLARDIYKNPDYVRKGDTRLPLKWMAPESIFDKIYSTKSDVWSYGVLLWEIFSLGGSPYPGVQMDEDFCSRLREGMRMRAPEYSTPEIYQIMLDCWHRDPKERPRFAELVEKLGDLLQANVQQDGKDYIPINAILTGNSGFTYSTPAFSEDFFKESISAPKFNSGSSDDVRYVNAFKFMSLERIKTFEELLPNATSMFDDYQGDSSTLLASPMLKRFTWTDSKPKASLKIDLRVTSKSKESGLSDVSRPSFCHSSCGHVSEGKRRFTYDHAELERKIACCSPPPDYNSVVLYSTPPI

Take `Cn1cnc(-c2ccccc2)c1C(=O)Nc1ccnc(N)n1`: the IC50 (at Angiopoietin-1 receptor [1]; in data set [2]; in data set [3]) was more than 100 µM throughout.
Take `CNc1nccc(/C=C/c2c(-c3ccccc3)nc3sccn23)n1`: the IC50 (commonly the midpoint of a concentration-inhibition curve) on Angiopoietin-1 receptor [1] was 14 µM; in data set [2] it was 84 µM; in data set [3], 17 µM.
The like results for `Nc1nccc(/C=C/c2c(-c3ccccc3)ncn2Cc2ccccc2)n1` were, in that order, 2.8 µM, 31 µM and 7 µM.
The like results for `CC(=O)Nc1nccc(/C=C/c2c(-c3ccccc3)nc3sccn23)n1` were, in that order, 11 µM, 100 µM and 4.5 µM.
For `C(=C\c1c(-c2ccccc2)nc2sccn12)/c1ccnc(Nc2ccccc2)n1` the same measures were 68 µM, more than 100 µM and more than 100 µM.
On to `CC(Nc1nccc(/C=C/c2c(-c3ccccc3)nc3sccn23)n1)c1ccccc1` (centres undefined), for which the IC50 (on Angiopoietin-1 receptor [1]; in data set [2]; in data set [3]) was more than 100 µM in each case.
Turning to `Cn1cnc(-c2ccccc2)c1/C=C/c1ccnc(N)n1`, the IC50 at Angiopoietin-1 receptor [4] is 0.34 µM; in data set [5], 12 µM; in the data set with HUVEC it was more than 10 µM; at Angiopoietin-1 receptor [1], 3.8 µM; in [2], 34 µM; in data set [3] it was 3.2 µM. Also, the fraction unbound – broadly, the share of the substance not bound to proteins or other matrix – in data set [6] was 0.125; in data set [7], 0.099. The peak level in data set [8] (Cmax) was 460 nM. Further, the AUC (usually concentration integrated over time) in the data set with Mus musculus was 0.58 µM·h.
For `Cn1cnc(-c2ccccc2)c1NCCc1ccnc(N)n1`, the IC50 (on Angiopoietin-1 receptor [1]; in data set [2]; in data set [3]) was more than 100 µM each time.
Consider `Nc1cc(/C=C/c2c(-c3ccccc3)nc3sccn23)ncn1`, for which the results for the IC50 (on Angiopoietin-1 receptor [1]; in data set [2]; in data set [3]) were 5.2 µM, more than 100 µM and 35 µM, respectively.
As to `Nc1nccc(/C=C/c2c(-c3ccccc3)nc3sccn23)n1`, the IC50 is 6 µM on Angiopoietin-1 receptor [1], 30 µM in data set [2] and 7 µM in [3]. In addition, the concentration in [9] peaked (Cmax) at 290 nM.
As for `Nc1ccnc(/C=C/c2c(-c3ccccc3)nc3sccn23)n1`, the IC50 (on Angiopoietin-1 receptor [1]; in data set [2]; in data set [3]) was more than 100 µM throughout.
Turning to `Nc1nccc(/C=C/c2c(-c3ccccc3)nc3n2CCS3)n1`, the IC50 on Angiopoietin-1 receptor [1] was 2.9 µM; in data set [2], 23 µM; in data set [3] it was 3.2 µM.
`Cn1cnc(-c2ccccc2)c1C#Cc1ccnc(N)n1`: the half-inhibitory concentration (IC50) on Angiopoietin-1 receptor [1] stood at 6.4 µM; in data set [2], 36 µM; in [3], 2.9 µM.
For `Nc1nccc(/C=C/c2[nH]ncc2-c2ccccc2)n1` the same measures were 64 µM, more than 100 µM and more than 100 µM.
The like results for `Clc1nccc(/C=C/c2c(-c3ccccc3)nc3sccn23)n1` were, in that order, 55 µM, 66 µM and more than 100 µM.
For `Nc1nccc(/C=C/c2ccsc2-c2ccccc2)n1` the same measures were more than 100 µM, more than 100 µM and more than 100 µM.
As for `Cn1cnc(-c2ccccc2)c1C1CC1c1ccnc(N)n1` (centres undefined), the IC50 (on Angiopoietin-1 receptor [1]; in data set [2]; in [3]) was more than 100 µM each time.
In the case of `CC(C)(C)C(=O)Nc1nccc(/C=C/c2c(-c3ccccc3)nc3sccn23)n1`, the results for the IC50 (at Angiopoietin-1 receptor [1]; in data set [2]; in data set [3]) were 41 µM, 96 µM and 13 µM, respectively.
The like results for `Cn1cnc(-c2ccccc2)c1NC(=O)c1ccnc(N)n1` were, in that order, more than 100 µM, more than 100 µM and more than 100 µM.
Consider `C(=C\c1c(-c2ccccc2)nc2sccn12)/c1ccncn1`, for which the IC50 at Angiopoietin-1 receptor [1] is 27 µM; in data set [2] it was more than 100 µM; in data set [3] it was 77 µM.
With `Nc1nccc(/C=C/c2c(-c3ccc(F)cc3)nc3sccn23)n1`, the IC50 at Angiopoietin-1 receptor [1] was found to be 13 µM.
As for `Nc1nccc(/C=C/c2[nH]cnc2-c2ccccc2)n1`, the IC50 on Angiopoietin-1 receptor [4] was found to be 0.37 µM; on Angiopoietin-1 receptor [1] it was 8.4 µM; in data set [2], 68 µM; in data set [3] it was 9.8 µM.
On to `Cn1cnc(/C=C/c2ccnc(N)n2)c1-c1ccccc1`, for which the figures for the IC50 (at Angiopoietin-1 receptor [1]; in data set [2]; in data set [3]) were more than 100 µM, more than 100 µM and 7.8 µM, respectively.
`Cc1nc2sccn2c1/C=C/c1ccnc(N)n1`: the IC50 on Angiopoietin-1 receptor [1] is more than 100 µM; in data set [2] it was more than 100 µM; in data set [3], 70 µM.
Take `Nc1nccc(/C=C/c2c(-c3ccccc3)ncn2CCN2CCCC2)n1`: the IC50 at Angiopoietin-1 receptor [1] is 21 µM; in data set [2] it was more than 100 µM; in data set [3], 32 µM.
For `Nc1nccc(/C=C/c2sccc2-c2ccccc2)n1` the same measures were more than 100 µM, more than 100 µM and more than 100 µM.
The like results for `Nc1nccc(/C=C/c2c(Cl)nc3sccn23)n1` were, in that order, more than 100 µM, more than 100 µM and 31 µM.
Take `Cn1c(-c2ccccc2)c(/C=C/c2ccnc(N)n2)c2ccccc21`: the IC50 at Angiopoietin-1 receptor [1] amounted to 83 µM.
Take `Nc1nccc(/C=C/c2c(-c3ccccc3)nc3ccccn23)n1`: the IC50 was found to be 5.6 µM at Angiopoietin-1 receptor [1], 79 µM in [2] and 13 µM in data set [3].
On to `Nc1nccc(/C=C/c2c(-c3ccccc3)ncn2CC(=O)O)n1`, for which the IC50 at Angiopoietin-1 receptor [1] turned out to be 68 µM.
For the compound `Cn1cnc(-c2ccccc2)c1CNc1ccnc(N)n1`, the IC50 (on Angiopoietin-1 receptor [1]; in [2]; in data set [3]) was more than 100 µM in each case.
Take `Cn1cnc(-c2ccccc2)c1Nc1ccnc(N)n1`: the IC50 (at Angiopoietin-1 receptor [1]; in [2]; in [3]) was more than 100 µM throughout.
